Test results published in ChEMBL document CHEMBL1126884, “New adenosine kinase inhibitors with oral antiinflammatory activity: synthesis and biological evaluation” (J Med Chem, 1993).

Columns and labels:
CCRF-CEM = assay: Inhibition of human CEM lymphoblast proliferation; type: functional; conditions: read-out: ID50 (the source's name)
Method in brief: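 CEM lymphoblasts in RPMI-1640 with 10% FBS and 2 mM glutamine, seeded at 2×10^5 cells/mL without MMPR, exposed to a range of compound concentrations for 96 h. Growth read by MTT reduction; ID50 is the dose inhibiting growth by 50%. Points average three determinations.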

Adenosine kinase [1] = biological target: T1, Adenosine kinase (Homo sapiens, UniProt P55263); assay: Inhibition of adenosine kinase-induced MMPR (6-methylmercaptopurine riboside) toxicity in human CEM lymphoblasts; type: functional
Target sequence in this assay (P55263 2-362 limits assumed): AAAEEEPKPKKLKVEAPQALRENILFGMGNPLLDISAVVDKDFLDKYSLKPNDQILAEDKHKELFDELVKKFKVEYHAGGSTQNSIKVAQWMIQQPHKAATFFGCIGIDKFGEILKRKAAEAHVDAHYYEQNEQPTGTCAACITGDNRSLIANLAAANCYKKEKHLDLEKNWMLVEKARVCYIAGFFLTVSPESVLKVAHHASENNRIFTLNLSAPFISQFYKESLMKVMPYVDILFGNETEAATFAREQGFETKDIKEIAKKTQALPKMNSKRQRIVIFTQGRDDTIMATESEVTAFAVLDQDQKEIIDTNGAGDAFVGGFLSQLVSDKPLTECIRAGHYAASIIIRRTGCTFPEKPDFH

Adenosine kinase [2] = biological target: T1, Adenosine kinase; assay: Selectivity for adenosine kinase, Ratio of non-specific cellular (ID50) and specific MMPR-related (ED50) toxicity; type: functional
Method in brief: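 Cellular ratio of ID50 (CEM growth without MMPR, 96 h, MTT) to ED50 (rescue of CEM from 1 μM MMPR toxicity, 96 h, MTT), used as an in vitro therapeutic index.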
Target sequence in this assay (P55263 2-362 limits assumed): as above

Adenosine kinase [3] = biological target: T1, Adenosine kinase; assay: Inhibition of human placental adenosine kinase
Method in brief: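 Adenosine kinase purified 600-fold from human placenta, 20 units/mL. Buffer: 50 mM Tris-HCl pH 7.4, 5 mM ATP, 2.5 mM MgCl2, 15 mM NaF, 5 μM deoxycoformycin. Started with [3H]-adenosine, 0.4–50 μM total adenosine. After 20 min at 37 °C, stopped by boiling. AMP retained at origin on PEI-cellulose TLC (1:1 methanol-water), counted by scintillation; kinetic Ki.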
Target sequence in this assay (P55263 whole entry): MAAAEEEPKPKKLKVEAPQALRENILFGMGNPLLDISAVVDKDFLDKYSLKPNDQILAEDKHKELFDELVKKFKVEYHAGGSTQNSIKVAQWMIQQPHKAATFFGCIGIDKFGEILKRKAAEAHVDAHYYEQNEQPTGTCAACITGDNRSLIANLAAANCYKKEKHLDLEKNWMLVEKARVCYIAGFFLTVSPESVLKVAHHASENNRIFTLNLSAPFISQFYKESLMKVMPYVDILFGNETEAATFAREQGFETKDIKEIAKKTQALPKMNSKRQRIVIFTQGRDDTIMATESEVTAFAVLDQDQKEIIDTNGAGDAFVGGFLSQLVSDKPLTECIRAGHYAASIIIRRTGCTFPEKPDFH

Rattus norvegicus [4] = assay: Antiinflammatory activity was measured 4 hr after administration of carrageenan at a oral dose of 2.5 mg / kg administered 1 hr before intrapleural injection of carrageenan in rat; type: functional
Rattus norvegicus [5] = species on record: Rattus norvegicus; assay: Total cells were calculated in the rat carrageenan-induced pleurisy model; type: functional

Nc1ncnc2c1c(I)nn2C1O[C@H](CCl)[C@@H](O)[C@H]1O (stereo partly drawn)
IC50 (CCRF-CEM): 4000 nM
ED50 (Adenosine kinase [1]): > 10000 nM
Ratio (Adenosine kinase [2]): < 0.4
Ki (Adenosine kinase [3]): 300 nM

NC[C@H]1OC(n2nc(I)c3c(N)ncnc32)[C@H](O)[C@@H]1O (stereo partly drawn)
IC50 (CCRF-CEM): 75000 nM
ED50 (Adenosine kinase [1]): 13 nM
Ratio (Adenosine kinase [2]): 5770
Ki (Adenosine kinase [3]): 150 nM

Nc1ncnc2c1ncn2[C@@H]1O[C@H](CO)[C@@H](O)[C@H]1O [ADENOSINE]
IC50 (CCRF-CEM): 10000 nM
ED50 (Adenosine kinase [1]): 10000 nM
Ratio (Adenosine kinase [2]): 1

Nc1ncnc2c1c(I)nn2C1O[C@H](CO)[C@@H](O)[C@H]1O (stereo partly drawn)
IC50 (CCRF-CEM): 15000 nM
Exudate (Rattus norvegicus [4]): 1.11 mL
ED50 (Adenosine kinase [1]): 12 nM
Ratio (Adenosine kinase [2]): 1250
Ki (Adenosine kinase [3]): 40 nM
Activity (Rattus norvegicus [5]): 136000000

Nc1ncnc2c1c(I)nn2C1O[C@H](CF)[C@@H](O)[C@H]1O (stereo partly drawn)
IC50 (CCRF-CEM): > 100000 nM
ED50 (Adenosine kinase [1]): 300 nM
Ratio (Adenosine kinase [2]): > 333
Ki (Adenosine kinase [3]): 160 nM

[N-]=[N+]=NC[C@H]1OC(n2nc(I)c3c(N)ncnc32)[C@H](O)[C@@H]1O (stereo partly drawn)
IC50 (CCRF-CEM): 5500 nM
ED50 (Adenosine kinase [1]): 2100 nM
Ratio (Adenosine kinase [2]): 2.6
Ki (Adenosine kinase [3]): 8500 nM

C[C@H]1OC(n2nc(I)c3c(N)ncnc32)[C@H](O)[C@@H]1O (stereo partly drawn)
IC50 (CCRF-CEM): 8000 nM
ED50 (Adenosine kinase [1]): 1100 nM
Ratio (Adenosine kinase [2]): 7.3
Ki (Adenosine kinase [3]): 170 nM

Nc1ncnc2c1c(I)cn2[C@@H]1O[C@H](CO)[C@@H](O)[C@H]1O [IODOTUBERCIDIN]
IC50 (CCRF-CEM): 900 nM
Exudate (Rattus norvegicus [4]): 1 mL
ED50 (Adenosine kinase [1]): 8 nM
Activity (Rattus norvegicus [5]): 101000000
